From ChEMBL document CHEMBL1127615, “5,7-Dimethoxy-3-(4-pyridinyl)quinoline is a potent and selective inhibitor of human vascular beta-type platelet-derived growth factor receptor tyrosine kinase” (J Med Chem, 1994) come the findings set out here.

One assay has as its target Protein kinase C (PKC). The assay is described as follows: Inhibition of Serine/threonine protein kinases C. In kind it is protein assay, Homo sapiens.
Assay [1] concerns the target Tyrosine-protein kinase Lck (Homo sapiens, UniProt P06239). In words: Inhibition of p56 lck kinase.
Assay [2] has as its target Receptor tyrosine-protein kinase erbB-2 (Homo sapiens, UniProt P04626). In words: Inhibition of erbB2 receptor.
Assay [3] can be described thus: Inhibition of vascular smooth muscle cell proliferation by [3H]thymidine incorporation. The assay is classed as functional. The settings on record: Homo sapiens. The method in brief: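 Primary human vascular smooth muscle cells, serum-starved 48 h, then inhibitor for 2 h, PDGF-BB (10 ng/mL) for 24 h, then [3H]thymidine (0.5 μCi/mL) for 24 h more. Cells were washed with ice-cold 5% TCA, extracted with 0.1 N NaOH (30 min, 25 °C), neutralized and counted. Inhibition is relative to vehicle (≤0.5% DMSO).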
(In general: Incorporation of labelled thymidine or its analogues reports DNA synthesis.)

The target in assay [4] is Platelet-derived growth factor receptor (Homo sapiens, UniProt P09619+P16234). In words: Inhibition of Platelet-derived growth factor receptor tyrosine kinase. In kind it is protein-complex assay.

In general, IC50 refers to the concentration at which inhibition is half-maximal. Low values mean inhibition by little substance, high ones a need for much substance.

Molecules are shown by their SMILES.

Chain of Receptor tyrosine-protein kinase erbB-2 (P04626 whole entry): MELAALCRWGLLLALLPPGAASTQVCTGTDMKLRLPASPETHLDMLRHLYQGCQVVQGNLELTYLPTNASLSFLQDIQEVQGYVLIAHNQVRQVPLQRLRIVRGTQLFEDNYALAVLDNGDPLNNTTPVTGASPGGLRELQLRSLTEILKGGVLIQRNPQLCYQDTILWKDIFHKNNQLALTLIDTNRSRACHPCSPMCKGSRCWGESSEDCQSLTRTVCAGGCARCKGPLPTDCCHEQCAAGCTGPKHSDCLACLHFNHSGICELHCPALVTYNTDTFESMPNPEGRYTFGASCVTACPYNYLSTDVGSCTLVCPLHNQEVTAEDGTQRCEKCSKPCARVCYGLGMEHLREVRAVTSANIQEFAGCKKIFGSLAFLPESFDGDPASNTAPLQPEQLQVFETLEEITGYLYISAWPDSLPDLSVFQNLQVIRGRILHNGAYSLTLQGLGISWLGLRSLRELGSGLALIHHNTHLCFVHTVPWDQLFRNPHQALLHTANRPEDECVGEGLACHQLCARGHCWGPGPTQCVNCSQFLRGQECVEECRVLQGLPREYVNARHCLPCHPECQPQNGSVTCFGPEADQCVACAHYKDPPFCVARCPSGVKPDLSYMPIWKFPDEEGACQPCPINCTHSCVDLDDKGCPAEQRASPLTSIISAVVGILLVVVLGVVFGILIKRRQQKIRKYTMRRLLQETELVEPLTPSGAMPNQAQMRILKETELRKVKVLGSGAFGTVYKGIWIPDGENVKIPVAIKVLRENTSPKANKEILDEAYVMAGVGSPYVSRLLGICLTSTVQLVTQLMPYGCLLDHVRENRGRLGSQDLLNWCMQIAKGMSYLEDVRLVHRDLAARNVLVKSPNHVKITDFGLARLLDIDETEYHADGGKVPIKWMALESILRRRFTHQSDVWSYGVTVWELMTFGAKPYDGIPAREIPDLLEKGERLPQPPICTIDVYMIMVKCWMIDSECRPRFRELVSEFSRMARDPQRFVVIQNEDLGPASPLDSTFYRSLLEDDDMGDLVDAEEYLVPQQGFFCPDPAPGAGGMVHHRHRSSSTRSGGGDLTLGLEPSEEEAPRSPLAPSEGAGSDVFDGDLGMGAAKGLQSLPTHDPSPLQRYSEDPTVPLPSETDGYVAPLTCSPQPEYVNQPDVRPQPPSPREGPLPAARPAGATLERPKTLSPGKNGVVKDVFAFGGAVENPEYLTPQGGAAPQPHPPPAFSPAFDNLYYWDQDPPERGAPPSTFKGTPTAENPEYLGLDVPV
Chain of Tyrosine-protein kinase Lck (P06239 whole entry): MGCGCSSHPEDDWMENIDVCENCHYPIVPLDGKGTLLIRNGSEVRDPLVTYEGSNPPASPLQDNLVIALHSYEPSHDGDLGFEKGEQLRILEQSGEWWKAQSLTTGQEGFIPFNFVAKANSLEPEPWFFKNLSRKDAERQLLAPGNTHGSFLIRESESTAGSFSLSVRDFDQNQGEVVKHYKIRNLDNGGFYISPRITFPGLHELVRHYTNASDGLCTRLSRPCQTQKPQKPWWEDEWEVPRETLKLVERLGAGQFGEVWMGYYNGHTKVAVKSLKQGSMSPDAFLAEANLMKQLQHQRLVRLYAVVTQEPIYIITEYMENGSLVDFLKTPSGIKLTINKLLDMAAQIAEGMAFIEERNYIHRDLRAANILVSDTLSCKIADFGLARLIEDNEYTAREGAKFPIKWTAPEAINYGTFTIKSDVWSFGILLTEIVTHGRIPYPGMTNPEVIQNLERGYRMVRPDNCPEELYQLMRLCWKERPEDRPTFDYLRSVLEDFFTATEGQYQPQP

For `COc1cc2cc(-c3ccncc3)cnc2cc1OC`, the IC50 against Protein kinase C (PKC) is above 10 µM; in assay [1], above 10 µM; in assay [2], above 10 µM; in assay [3], 1.8 µM.
`COc1ccc2ncc(-c3ccncc3)c(C)c2c1`: in assay [4], the IC50 is above 50 µM.
As to `Oc1ccc2cc(-c3ccncc3)cnc2c1`, the IC50 was 9.2 µM in assay [4] and above 10 µM in assay [3].
On to `COc1ccc2cc(-c3ccncc3)cnc2c1`, for which the figures for the IC50 in assay [4] and in assay [3] were 0.6 µM and 6.5 µM, respectively.
For `COc1cc(OC)c2cc(-c3ccncc3)cnc2c1`, the IC50 was above 10 µM on Protein kinase C (PKC), above 10 µM in assay [2] and 0.9 µM in assay [3].
On to `Clc1ccc2cc(-c3ccncc3)cnc2c1`, for which the half-inhibitory concentration (IC50) at Protein kinase C (PKC) was above 10 µM; in assay [4] it was 0.3 µM.
`COc1cc2ncc(-c3ccncc3)cc2c(OC)c1OC`: the half-maximal inhibitory concentration (IC50) amounted to 0.4 µM in assay [4] and 3.5 µM in assay [3].
The like results for `Oc1cc(O)c2cc(-c3ccncc3)cnc2c1` were, in that order, 1.3 µM and 5.5 µM.
For the compound `Oc1cc2cc(-c3ccncc3)cnc2cc1O`, the concentration for half-maximal inhibition (IC50) against Protein kinase C (PKC) was above 10 µM; in assay [4], 36 µM.
Regarding `COc1ccc2c(C)c(-c3ccncc3)cnc2c1`, the IC50 in assay [4] is above 50 µM.
Compound `c1ccc2ncc(-c3ccncc3)cc2c1` registered an IC50 in assay [4] of 1.5 µM. This counts as single-digit micromolar.
For `COc1ccc2ncc(-c3ccncc3)cc2c1`, in assay [4], inhibition was half-maximal at 0.4 µM (IC50).
